From ChEMBL document CHEMBL1126168, “Benzazepinone calcium channel blockers. 3. Synthesis and structure-activity studies of 3-alkylbenzazepinones” (J Med Chem, 1992) come the findings set out here.

Experiment [1] in a line: (§1) In vitro inhibition [3H]diltiazem binding to calcium channels in isolated guinea pig skeletal muscle microsomal preparations. It is filed as microsomes, Cavia porcellus, Muscle tissue, Microsome.
The species entered for a further experiment is Oryctolagus cuniculus. Briefly: In vitro evaluation for the vasorelaxant effects in circumferential strips of potassium-depolarized rabbit aorta. (IC50 in rabbit aorta strips contracted with KCl). Type of experiment: functional.
Experiment [2] can be described thus: In vivo evaluation for the percentage decrease in blood pressure at 135 umol/kg administered through oral route in spontaneously hypertensive rats and observed for 12-18 h. Type of experiment: functional, Rattus norvegicus. Put shortly: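 Spontaneously hypertensive rats, n = 5, dosed orally at 135 μmol/kg; blood pressure followed and reported as percent decrease over the 0-6, 6-12 and 12-18 h intervals after dosing.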

Experiment [3] is described as follows: In vivo evaluation for the percentage decrease in blood pressure at 45 umol/kg administered through oral route in spontaneously hypertensive rats and observed for 0-6 h.
The nature of experiment [4]: In vivo evaluation for the percentage decrease in blood pressure at 45 umol/kg administered through oral route in spontaneously hypertensive rats and observed for 6-12 h.
A short description of experiment [5]: In vivo evaluation for the percentage decrease in blood pressure at 45 umol/kg administered through oral route in spontaneously hypertensive rats and observed for 12-18 h.
The next experiment is filed under the species Cavia porcellus. Described as §1. Type of experiment: microsomes. Particulars: Muscle tissue, Microsome, concentration not given here.

Usually Kd stands for the constant that tells how readily two partners part at equilibrium. In general, IC50 refers to the concentration at which inhibition is half-maximal. Lower therefore signals greater potency. Take `COc1ccc([C@@H]2Cc3c(ccc(Br)c3OC)N(CCN(C)C)C(=O)[C@@H]2C)cc1.Cl`: the Kd in experiment [1] came out at 0.12 µM. The same compound displayed an IC50 in the experiment filed under Oryctolagus cuniculus of 0.09 µM. Besides, the Decrease was 14% in experiment [2], 9% in experiment [3] and 12% in experiment [4].

On to `COc1ccc([C@@H]2Cc3c(cccc3C(F)(F)F)N(CCN(C)C)C(=O)[C@H]2C)cc1`, for which the Decrease is 24% in experiment [3], 23% in experiment [4] and 17% in experiment [5].

For `COc1ccc([C@@H]2Cc3c(cccc3C(F)(F)F)N(CCN(C)C)C(=O)[C@@H]2OC(C)=O)cc1`, the Decrease was determined as 17% in experiment [3], 12% in experiment [4] and 12% in experiment [5].

For the compound `CC[C@H]1C(=O)N(CCN(C)C)c2cccc(C(F)(F)F)c2C[C@H]1c1ccc(OC)cc1.Cl`, the Decrease in experiment [2] is 15%; in experiment [3], 24%; in experiment [4], 19%.

As for `COc1ccc([C@@H]2Cc3cc(Cl)ccc3N(CCN(C)C)C(=O)[C@@H]2C)cc1`, the dissociation constant (Kd) in experiment [1] worked out at 0.67 µM. The same compound had an IC50 in the experiment listed under Oryctolagus cuniculus of 0.15 µM. Further, the Decrease in experiment [2] is reported as 11%; in experiment [3], 12%; in experiment [4], 13%.

In general, inhibition refers to the relative decrease from the control value, in per cent. In the case of `COc1ccc([C@@H]2Cc3c(cccc3C(F)(F)F)N(CCN(C)C)C(=O)[C@@H]2C)cc1`, the inhibition in the experiment filed under Cavia porcellus is 90%. This compound also displayed an IC50 in the experiment filed under Oryctolagus cuniculus of 0.08 µM. In addition, the values for the Decrease in experiment [2], in experiment [3] and in experiment [4] were 22%, 28% and 22%, respectively.

In the case of `C=CC[C@H]1C(=O)N(CCN(C)C)c2ccc(Cl)cc2C[C@H]1c1ccc(OC)cc1`, the Kd in experiment [1] was 5.04 µM. This compound also showed an IC50 in the experiment filed under Oryctolagus cuniculus of 0.16 µM. For the same compound, the results for the Decrease in experiment [2], in experiment [3] and in experiment [4] were 25%, 23% and 23%, respectively.

Turning to `CC[C@H]1C(=O)N(CCN(C)C)c2cccc(Cl)c2C[C@H]1c1ccc(OC)cc1`, in the experiment listed under Oryctolagus cuniculus, inhibition was half-maximal at 0.08 µM (IC50). Besides, the Decrease stood at 14% in experiment [3], 18% in experiment [4] and 7% in experiment [5].

For the compound `CCC[C@H]1C(=O)N(CCN(C)C)c2ccccc2C[C@H]1c1ccc(OC)cc1.Cl`, in experiment [1], the Kd was found to be 0.25 µM. For the same compound, the Decrease in experiment [2] stood at 12%; in experiment [3], 10%; in experiment [4] it was 11%.

For `COc1ccc([C@@H]2Cc3c(OC)cccc3N(CCN(C)C)C(=O)[C@@H]2C)cc1.Cl`, the Kd in experiment [1] was 0.4 µM. The Decrease in experiment [2] is 8%; in experiment [3], 7%; in experiment [4] it was 10%.

`COc1ccc([C@@H]2Sc3cc(Cl)ccc3N(CCN(C)C)C(=O)[C@@H]2OC(C)=O)cc1` [CLENTIAZEM] registered an IC50 in the experiment filed under Oryctolagus cuniculus of 0.1 µM. Further, the Decrease in experiment [3] came to 29%; in experiment [4], 16%; in experiment [5], 22%.

Take `CCC[C@H]1C(=O)N(CCN(C)C)c2cccc(C(F)(F)F)c2C[C@H]1c1ccc(OC)cc1.Cl`: the Decrease worked out at 14% in experiment [3], 19% in experiment [4] and 24% in experiment [5].

In turn, `COc1ccc([C@@H]2Cc3cc(C(F)(F)F)ccc3N(CCN(C)C)C(=O)[C@@H]2C)cc1.Cl` returned an IC50 in the experiment filed under Oryctolagus cuniculus of 1.23 µM. Also, the results for the Decrease in experiment [2], in experiment [3] and in experiment [4] were 25%, 23% and 23%, respectively.

In the case of `C=CC[C@H]1C(=O)N(CCN(C)C)c2ccccc2C[C@H]1c1ccc(OC)cc1.Cl`, the Decrease came to 18% in experiment [2], 25% in experiment [3] and 23% in experiment [4].

Take `COc1ccc([C@@H]2Cc3ccccc3N(CCN(C)C)C(=O)[C@@H]2C)cc1.Cl`: the IC50 in the experiment listed under Oryctolagus cuniculus was determined as 1.1 µM. For the same compound, the figures for the Decrease in experiment [2], in experiment [3] and in experiment [4] were 8%, 6% and 4%, respectively.

For `C=CC[C@H]1C(=O)N(CCN(C)C)c2ccc(C(F)(F)F)cc2C[C@H]1c1ccc(OC)cc1.Cl`, the midpoint of inhibition in the experiment filed under Oryctolagus cuniculus, the IC50, lay at 0.24 µM. Further, the Decrease stood at 23% in experiment [3], 28% in experiment [4] and 30% in experiment [5].

On to `COc1ccc([C@@H]2Cc3c(cccc3C(F)(F)F)N(CCN(C)C)C(=O)[C@@H]2Cc2ccccc2)cc1`, for which the Decrease in experiment [2] was determined as 6%; in experiment [3], 14%; in experiment [4] it was 8%.

For the compound `COc1ccc([C@@H]2Cc3c(cccc3C(F)(F)F)N(CCN(C)C)C(=O)[C@H]2C)cc1.Cl`, the Decrease is given as 8% in experiment [2], 12% in experiment [3] and 9% in experiment [4].

Compound `CCC[C@H]1C(=O)N(CCN(C)C)c2ccc(C(F)(F)F)cc2C[C@H]1c1ccc(OC)cc1.Cl` had an IC50 in the experiment listed under Oryctolagus cuniculus of 1.2 µM. The Decrease came to 8% in experiment [2], 6% in experiment [3] and 5% in experiment [4].

With `COc1ccc([C@@H]2Cc3c(ccc(SC)c3OC)N(CCN(C)C)C(=O)[C@@H]2C)cc1.Cl`, the 50% inhibitory concentration (IC50) in the experiment listed under Oryctolagus cuniculus worked out at 0.07 µM. Further, the Decrease in experiment [2] is 14%; in experiment [3] it was 18%; in experiment [4], 15%.

In turn, `C=CCC1C(=O)N(CCN(C)C)c2cccc(C(F)(F)F)c2CC1c1ccc(OC)cc1.Cl` (centres undefined) showed an IC50 in the experiment filed under Oryctolagus cuniculus of 0.1 µM. The Decrease in experiment [3] was 24%; in experiment [4], 27%; in experiment [5], 29%.

Take `C=CC[C@H]1C(=O)N(CCN(C)C)c2cccc(C(F)(F)F)c2C[C@H]1c1ccc(OC)cc1.Cl` (relative stereo): in the experiment listed under Oryctolagus cuniculus, 0.077 µM corresponded to half-maximal inhibition (IC50). In addition, the results for the Decrease in experiment [2], in experiment [3] and in experiment [4] were 27%, 33% and 32%, respectively.

As for `CC[C@H]1C(=O)N(CCN(C)C)c2ccc(Cl)cc2C[C@H]1c1ccc(OC)cc1`, half-maximal inhibition in the experiment filed under Oryctolagus cuniculus (IC50) was put at 0.28 µM. The Decrease in experiment [2] was determined as 21%; in experiment [3], 20%; in experiment [4] it was 22%.
